According to ChEMBL document CHEMBL5303300, “EUbOPEN Chemogenomics Library - Multiplex” (2023):
Values joined by “and” are separate entries in the source; they are usually repeats but may differ in a detail not shown here. Identical values can stand only once.

System: HEK-293T
Test: Multiplex assay against HEK293T
Assay type: toxicity, cell-based
Conditions: human, number of replicates 2
Method in brief: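 At seeding, live cells were stained with Hoechst33342, BioTracker Green Microtubule Cytoskeleton Dye, MitoTracker Red and Annexin V Alexa Fluor 680. After compound addition they were imaged on a CQ1 microscope at 37°C and 5% CO2, and CellPathfinder machine-learning gating sorted them into Hoechst high-intensity objects or normal cells, with normal cells further split into healthy, pyknosed or fragmented nuclei and pyknosed cells into mitotic or apoptotic. Tubulin, mitochondrial-mass and membrane-permeability phenotypes are given as per cents of cells with healthy nuclei.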

[1] = 12 h, 1 µM, compound concentration 1 uM
[2] = 12 h, 10 µM, compound concentration 10 uM
[3] = 24 h, 1 µM, compound concentration 1 uM
[4] = 24 h, 10 µM, compound concentration 10 uM
[5] = 48 h, 1 µM, compound concentration 1 uM
[6] = 48 h, 10 µM, compound concentration 10 uM

CN(C)CCCNc1ccnc(Nc2cccc(Cl)c2)n1
Population Apoptotic (%) [1]: 33% and 44%
Population Fragmented Nuclei (%) [1]: 2% and 3%
Population Healthy Nuclei (%) [1]: 86% and 87%
Population Hoechst High Intensity Objects (%) [1]: 6% and 7%
Population Membrane Permeable-Phenotype (%) [1]: 5% and 4%
Population Mitochondria Different-Phenotype (%) [1]: 17% and 13%
Population Mitotic Cells (%) [1]: 66% and 55%
Population Normal (%) [1]: 93% and 92%
Population Pyknosed Nuclei (%) [1]: 10% and 8%
Population Tubulin-Different-Phenotype (%) [1]: 51% and 48%
Total Cell Count [1]: 626 and 658
Population Apoptotic (%) [2]: 52% and 65%
Population Fragmented Nuclei (%) [2]: 4% and 3%
Population Healthy Nuclei (%) [2]: 87% and 88%
Population Hoechst High Intensity Objects (%) [2]: 10% and 11%
Population Membrane Permeable-Phenotype (%) [2]: 3% and 2%
Population Mitochondria Different-Phenotype (%) [2]: 37% and 32%
Population Mitotic Cells (%) [2]: 47% and 34%
Population Normal (%) [2]: 89% and 88%
Population Pyknosed Nuclei (%) [2]: 8%
Population Tubulin-Different-Phenotype (%) [2]: 79% and 75%
Total Cell Count [2]: 466 and 581
Population Apoptotic (%) [3]: 26% and 29%
Population Fragmented Nuclei (%) [3]: 3% and 4%
Population Healthy Nuclei (%) [3]: 89%
Population Hoechst High Intensity Objects (%) [3]: 6%
Population Membrane Permeable-Phenotype (%) [3]: 5% and 3%
Population Mitochondria Different-Phenotype (%) [3]: 5% and 4%
Population Mitotic Cells (%) [3]: 73% and 70%
Population Normal (%) [3]: 93%
Population Pyknosed Nuclei (%) [3]: 7% and 6%
Population Tubulin-Different-Phenotype (%) [3]: 31% and 30%
Total Cell Count [3]: 950 and 963
Population Apoptotic (%) [4]: 43% and 66%
Population Fragmented Nuclei (%) [4]: 3% and 4%
Population Healthy Nuclei (%) [4]: 92% and 90%
Population Hoechst High Intensity Objects (%) [4]: 7% and 14%
Population Membrane Permeable-Phenotype (%) [4]: 6% and 3%
Population Mitochondria Different-Phenotype (%) [4]: 32% and 35%
Population Mitotic Cells (%) [4]: 56% and 33%
Population Normal (%) [4]: 92% and 85%
Population Pyknosed Nuclei (%) [4]: 4% and 5%
Population Tubulin-Different-Phenotype (%) [4]: 79% and 83%
Total Cell Count [4]: 546 and 605
Population Apoptotic (%) [5]: 14% and 10%
Population Fragmented Nuclei (%) [5]: 11% and 8%
Population Healthy Nuclei (%) [5]: 86% and 87%
Population Hoechst High Intensity Objects (%) [5]: 9% and 8%
Population Membrane Permeable-Phenotype (%) [5]: 5% and 3%
Population Mitochondria Different-Phenotype (%) [5]: 0%
Population Mitotic Cells (%) [5]: 85% and 89%
Population Normal (%) [5]: 90% and 91%
Population Pyknosed Nuclei (%) [5]: 2% and 3%
Population Tubulin-Different-Phenotype (%) [5]: 15% and 17%
Total Cell Count [5]: 2534 and 2133
Population Fragmented Nuclei (%) [6]: 6% and 5%
Population Healthy Nuclei (%) [6]: 89% and 88%
Population Hoechst High Intensity Objects (%) [6]: 6% and 9%
Population Membrane Permeable-Phenotype (%) [6]: 6% and 5%
Population Mitochondria Different-Phenotype (%) [6]: 8% and 10%
Population Mitotic Cells (%) [6]: 86% and 42%
Population Normal (%) [6]: 93% and 90%
Population Pyknosed Nuclei (%) [6]: 3% and 5%
Population Tubulin-Different-Phenotype (%) [6]: 52%
Total Cell Count [6]: 814 and 883

COc1ccncc1C(=O)NC(=O)Nc1ccc(-c2ccccc2)c(C(F)(F)F)c1
Population Apoptotic (%) [1]: 56% and 45%
Population Fragmented Nuclei (%) [1]: 2% and 4%
Population Healthy Nuclei (%) [1]: 87% and 84%
Population Hoechst High Intensity Objects (%) [1]: 7% and 8%
Population Membrane Permeable-Phenotype (%) [1]: 2% and 3%
Population Mitochondria Different-Phenotype (%) [1]: 23% and 12%
Population Mitotic Cells (%) [1]: 43% and 54%
Population Normal (%) [1]: 93% and 91%
Population Pyknosed Nuclei (%) [1]: 10% and 11%
Population Tubulin-Different-Phenotype (%) [1]: 55% and 46%
Total Cell Count [1]: 543 and 715
Population Apoptotic (%) [2]: 49% and 44%
Population Fragmented Nuclei (%) [2]: 3% and 4%
Population Healthy Nuclei (%) [2]: 81% and 84%
Population Hoechst High Intensity Objects (%) [2]: 7%
Population Membrane Permeable-Phenotype (%) [2]: 2%
Population Mitochondria Different-Phenotype (%) [2]: 28% and 21%
Population Mitotic Cells (%) [2]: 50% and 55%
Population Normal (%) [2]: 92%
Population Pyknosed Nuclei (%) [2]: 14% and 11%
Population Tubulin-Different-Phenotype (%) [2]: 66% and 52%
Total Cell Count [2]: 484 and 596
Population Apoptotic (%) [3]: 43% and 39%
Population Fragmented Nuclei (%) [3]: 3% and 5%
Population Healthy Nuclei (%) [3]: 88% and 86%
Population Hoechst High Intensity Objects (%) [3]: 6% and 9%
Population Membrane Permeable-Phenotype (%) [3]: 2%
Population Mitochondria Different-Phenotype (%) [3]: 4% and 6%
Population Mitotic Cells (%) [3]: 56% and 60%
Population Normal (%) [3]: 93% and 90%
Population Pyknosed Nuclei (%) [3]: 7%
Population Tubulin-Different-Phenotype (%) [3]: 33% and 30%
Total Cell Count [3]: 828 and 1052
Population Apoptotic (%) [4]: 61% and 41%
Population Fragmented Nuclei (%) [4]: 8% and 6%
Population Healthy Nuclei (%) [4]: 82% and 85%
Population Hoechst High Intensity Objects (%) [4]: 9% and 8%
Population Membrane Permeable-Phenotype (%) [4]: 2%
Population Mitochondria Different-Phenotype (%) [4]: 11% and 7%
Population Mitotic Cells (%) [4]: 38% and 58%
Population Normal (%) [4]: 90% and 91%
Population Pyknosed Nuclei (%) [4]: 9% and 8%
Population Tubulin-Different-Phenotype (%) [4]: 38% and 32%
Total Cell Count [4]: 722 and 835
Population Apoptotic (%) [5]: 8% and 9%
Population Fragmented Nuclei (%) [5]: 11%
Population Healthy Nuclei (%) [5]: 85%
Population Hoechst High Intensity Objects (%) [5]: 9%
Population Membrane Permeable-Phenotype (%) [5]: 5% and 4%
Population Mitochondria Different-Phenotype (%) [5]: 0%
Population Mitotic Cells (%) [5]: 91% and 90%
Population Normal (%) [5]: 90%
Population Pyknosed Nuclei (%) [5]: 3%
Population Tubulin-Different-Phenotype (%) [5]: 14% and 12%
Total Cell Count [5]: 2070 and 2556
Population Apoptotic (%) [6]: 26% and 21%
Population Fragmented Nuclei (%) [6]: 11% and 12%
Population Healthy Nuclei (%) [6]: 84%
Population Hoechst High Intensity Objects (%) [6]: 7% and 8%
Population Membrane Permeable-Phenotype (%) [6]: 4% and 6%
Population Mitochondria Different-Phenotype (%) [6]: 1%
Population Mitotic Cells (%) [6]: 73% and 78%
Population Normal (%) [6]: 92% and 91%
Population Pyknosed Nuclei (%) [6]: 4% and 3%
Population Tubulin-Different-Phenotype (%) [6]: 23% and 19%
Total Cell Count [6]: 1542 and 1838
